Series [1] has as its target Tyrosine-protein kinase Fyn (Homo sapiens, UniProt P06241). The experiment in a line: Inhibition of recombinant full length N-terminal His6 tagged human FYN expressed in baculovirus infected sf21 cells using KVEKIGEGTYGVVYK as substrate in presence of [gamma33P]ATP by scintillation counting method. A digest of the protocol:
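Fyn radiometric assay with 250 µM Src-peptide, 100 µM ATP plus γ-33P ATP, 0.00087% NP-40, 10-50 ng enzyme, 10% DMSO, 30 °C for 10 min. ID50 taken from velocity fits. Ki derived assuming ATP-competitive binding, with ATP Km 102 µM.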

Series [2] deals with FEPD. The experiment in a line: Antiproliferative activity against human FEPD cells assessed as reduction in cell viability after 72 hrs by MTT assay. A general note: Tetrazolium dyes change colour on reduction, which living cells bring about.
For series [3], the system named is SU-DHL-8. The series can be described thus: Antiproliferative activity against human SUDHL8 cells assessed as reduction in cell viability after 72 hrs by MTT assay. Particulars: SU-DHL-8, 72 h.
Series [4] addresses Tyrosine-protein kinase Lyn (Homo sapiens, UniProt P07948). The experiment in a line: Inhibition of LYN (unknown origin) using KVEKIGEGTYGVVYK as substrate in presence of [gamma33P]ATP as substrate in presence of [gamma33P]ATP by scintillation counting method. The method in brief: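 Lyn radiometric assay with 200 µM Src-peptide, 40 µM ATP plus γ-33P ATP, 0.0013% NP-40, 10-50 ng enzyme, 10% DMSO, 30 °C for 10 min. ID50 taken from velocity fits. Ki derived assuming ATP-competitive binding, with ATP Km 39.9 µM.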

In the next series the test system is H9. The experiment in a line: Antiproliferative activity against human H9 cells assessed as reduction in cell viability after 72 hrs by MTT assay. Particulars: H9, 72 h.
Another series deals with HH. The experiment in a line: Antiproliferative activity against human HH cells assessed as reduction in cell viability after 72 hrs by MTT assay.
The next series relates to Farage. The series can be described thus: Antiproliferative activity against human Farage cells assessed as reduction in cell viability after 72 hrs by MTT assay.
A further series deals with SU-DHL-6. The experiment in a line: Antiproliferative activity against human SUDHL6 cells assessed as reduction in cell viability after 72 hrs by MTT assay. Particulars: SU-DHL-6, 72 h.
Series [5] deals with HuT78. The experiment in a line: Antiproliferative activity against human HUT78 cells assessed as reduction in cell viability after 72 hrs by MTT assay. Particulars: HuT78, 72 h.
For a further series, the system named is DOHH-2. The series can be described thus: Antiproliferative activity against human DOHH2 cells assessed as reduction in cell viability after 72 hrs by MTT assay. Particulars: DOHH-2, 72 h.
The nature of series [6]: Aqueous solubility of compound at 1 mg after 24 hrs by LC-MS/MS analysis. In kind it is physicochemical. Particulars: water. The method in brief:
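Solid compound (1 mg) shaken in 1 mL water at 20 °C for 24 h, then filtered through 0.45 µm nylon. Dissolved concentration measured by LC-MS-MS against a methanol calibration curve, in triplicate. Mean of at least three experiments.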

The nature of series [7]: Apparent permeability of compound at 500 uM after 5 hrs by UV/LC-MS analysis based GI-PAMPA assay. The class given is ADME. A digest of the protocol:
(§1)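 GI-PAMPA run with donor compound at 500 µM final, diluted from 1 mM DMSO into pH 7.4 25.0 mM phosphate buffer. Filter coated with 1% (w/v) phosphatidylcholine in dodecane. Acceptor was 50% v/v DMSO/phosphate buffer. Incubated 5 h at r.t. with gentle shaking. Donor and acceptor wells quantified by UV/LC-MS peak area. Papp and membrane retention calculated by equation, in triplicate.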
A general note: The PAMPA barrier holds no transporters, so it reflects passive diffusion.

A short description of series [8]: Membrane retention of compound at 500 uM after 5 hrs by UV/LC-MS analysis based GI-PAMPA assay relative to control. The class given is ADME. A digest of the protocol:
as §1

A short description of series [9]: Metabolic stability in human liver microsomes assessed as compound remaining at 50 uM after 1 hr by UV/LC-MS analysis relative to control. In kind it is ADME, Microsome. Particulars: read-out: Stability. The method in brief:
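Human liver microsomes at 0.2 mg/mL with NADPH regenerating system, compound at 50 µM in pH 7.4 25 mM phosphate buffer, 37 °C for 1 h. Quenched with acetonitrile, then supernatant dried and taken up in methanol. Unmetabolized percentage measured by UV/LC-MS. Mean of at least three experiments.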
A general note: Microsomes from liver hold many membrane-bound enzymes, among them those of drug oxidation.

Series [10] deals with Tyrosine-protein kinase Blk (Homo sapiens, UniProt P51451). The series can be described thus: Inhibition of BLK (unknown origin) using KVEKIGEGTYGVVYK as substrate in presence of [gamma33P]ATP as substrate in presence of [gamma33P]ATP by scintillation counting method.
Series [11] has as its system FEPD. The series can be described thus: Induction of cell cycle arrest in human FEPD cells assessed as accumulation at sub-G0 phase at 5 to 10 uM after 72 hrs by 7AAD staining based assay. In kind it is functional.
For series [12], the system named is SU-DHL-8. The experiment in a line: Induction of cell cycle arrest in human SUDHL8 cells assessed as accumulation at sub-G0 phase at 5 to 10 uM after 72 hrs by 7AAD staining based assay. The class given is functional.
Series [13] concerns HuT78. The series can be described thus: Induction of cell cycle arrest in human HUT78 cells assessed as accumulation at sub-G0 phase at 5 to 10 uM after 72 hrs by 7AAD staining based assay. The class given is functional.

Values after ≈ are worked out from the molar mass of the structure shown. Active and inactive are the calls of the source. The calls are words filed in the database; no cut-off is given here. Bounds are passed on as bounds.

Tyrosine-protein kinase Lyn, sequence (P07948 whole entry): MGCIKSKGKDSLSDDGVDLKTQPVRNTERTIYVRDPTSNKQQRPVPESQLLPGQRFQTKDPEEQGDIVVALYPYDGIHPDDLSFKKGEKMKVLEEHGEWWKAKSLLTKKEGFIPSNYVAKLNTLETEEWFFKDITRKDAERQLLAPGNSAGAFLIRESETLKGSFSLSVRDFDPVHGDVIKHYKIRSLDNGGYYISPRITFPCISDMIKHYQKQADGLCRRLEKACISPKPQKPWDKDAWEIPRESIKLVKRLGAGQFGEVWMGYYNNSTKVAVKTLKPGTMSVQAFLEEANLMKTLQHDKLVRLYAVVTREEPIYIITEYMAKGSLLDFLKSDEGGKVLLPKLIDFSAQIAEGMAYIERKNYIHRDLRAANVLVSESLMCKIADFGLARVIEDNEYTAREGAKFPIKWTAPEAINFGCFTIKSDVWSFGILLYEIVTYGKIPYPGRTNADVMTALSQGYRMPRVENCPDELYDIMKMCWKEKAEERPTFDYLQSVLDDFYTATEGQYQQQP
Tyrosine-protein kinase Fyn, sequence (P06241 whole entry): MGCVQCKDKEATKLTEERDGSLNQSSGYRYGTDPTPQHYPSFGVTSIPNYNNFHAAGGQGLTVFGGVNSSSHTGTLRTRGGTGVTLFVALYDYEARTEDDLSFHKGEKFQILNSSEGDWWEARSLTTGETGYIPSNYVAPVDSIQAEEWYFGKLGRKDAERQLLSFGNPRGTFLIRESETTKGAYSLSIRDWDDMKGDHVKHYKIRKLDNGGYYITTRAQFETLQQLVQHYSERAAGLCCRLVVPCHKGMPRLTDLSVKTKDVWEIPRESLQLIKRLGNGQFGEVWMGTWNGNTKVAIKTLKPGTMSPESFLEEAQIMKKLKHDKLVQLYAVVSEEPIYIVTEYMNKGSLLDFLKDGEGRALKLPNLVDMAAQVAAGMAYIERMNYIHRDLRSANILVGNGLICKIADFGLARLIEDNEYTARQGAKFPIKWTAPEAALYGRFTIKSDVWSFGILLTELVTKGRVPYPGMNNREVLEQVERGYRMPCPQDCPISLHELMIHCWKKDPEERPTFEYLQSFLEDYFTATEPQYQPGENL
Tyrosine-protein kinase Blk, sequence (P51451 whole entry): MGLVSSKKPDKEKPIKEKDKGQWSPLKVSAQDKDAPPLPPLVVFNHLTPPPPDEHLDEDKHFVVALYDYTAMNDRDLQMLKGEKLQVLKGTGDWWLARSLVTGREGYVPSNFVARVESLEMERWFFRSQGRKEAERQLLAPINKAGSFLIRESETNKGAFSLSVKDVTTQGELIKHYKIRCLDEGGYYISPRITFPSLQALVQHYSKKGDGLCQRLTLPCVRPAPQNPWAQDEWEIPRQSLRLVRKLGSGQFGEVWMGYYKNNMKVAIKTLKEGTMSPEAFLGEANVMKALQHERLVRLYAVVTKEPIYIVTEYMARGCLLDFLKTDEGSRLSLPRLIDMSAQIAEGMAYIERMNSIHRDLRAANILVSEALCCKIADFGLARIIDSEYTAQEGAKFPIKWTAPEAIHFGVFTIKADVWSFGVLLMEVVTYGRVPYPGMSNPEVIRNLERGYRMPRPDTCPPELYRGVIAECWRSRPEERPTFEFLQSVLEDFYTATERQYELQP

Usually Ki stands for the dissociation constant of the complex between target and ligand, obtained from inhibition or displacement. Usually IC50 stands for the midpoint of a concentration-inhibition curve. The solubility is the dissolved amount per volume that the medium holds. One may read the Papp as the rate of passage across a membrane or cell layer, normalised by area and donor concentration. `Nc1ncnc2c1c(-c1ccc(Cl)cc1)nn2CC(Cl)c1ccccc1` (stereo not drawn): the inhibition constant (Ki) in [1] worked out at 0.16 µM; in [4] it was 0.19 µM; in series [10], 0.19 µM. Besides, the IC50 in the series with FEPD [2] was 15.8 µM; in the series with SU-DHL-8 [3], 8.87 µM; in the series on H9, 13.6 µM; in the series on HH, 13.9 µM; in the series with Farage, 14.9 µM; with SU-DHL-6, 21.5 µM. Besides, the IC50 was over 100 µM in the series with HuT78 [5] and 11.4 µM in the series with DOHH-2. Moreover, the concentration in solution in series [6] (solubility at 24 h) came to 0.01 µg/mL (≈ 0.026 µM). In addition, in series [7], the Papp at 5 h, 500 µM came to 9.95 ×10⁻⁶ cm/s. The compound further had a R% in series [8] of 70.4%. For the same compound, the remaining at 1 h, 50 µM in [9] was found to be 85.2%.

Turning to `Nc1ncnc2c1c(-c1ccccc1Cl)nn2CC(Cl)c1ccccc1` (racemic), the IC50 is 38.9 µM with FEPD [2]; 18.4 µM in the series with SU-DHL-8 [3]; 38.9 µM in the series on H9; over 100 µM in the series with HH; 51.5 µM with Farage; over 100 µM in the series on SU-DHL-6. The IC50 in the series with HuT78 [5] is over 100 µM; with DOHH-2 it was 26.6 µM.

`Nc1ncnc2c1c(-c1ccc(CO)cc1)nn2CC(O)c1ccccc1` (racemic): the IC50 with FEPD [2] is 26.5 µM; with SU-DHL-8 [3] it was 27.2 µM; with H9, 22.3 µM; with HH, 17.3 µM; with Farage it was 27 µM; in the series with SU-DHL-6, 34.2 µM. Also, the IC50 is over 100 µM with HuT78 [5] and 12.1 µM in the series on DOHH-2.

Consider `Nc1ncnc2c1c(-c1ccc(I)cc1)nn2CC(Cl)c1ccccc1` (racemic), for which the IC50 came out at 20.5 µM in the series on FEPD [2]; 11.5 µM in the series on SU-DHL-8 [3]; 11.6 µM in the series with H9; 5.24 µM in the series on HH; 12.6 µM in the series with Farage; 13.2 µM with SU-DHL-6. Also, the IC50 in the series on HuT78 [5] came out at 12 µM; with DOHH-2 it was 3.68 µM.

As to `Cc1ccc(-c2nn(CCc3ccccc3)c3ncnc(N)c23)cc1`, the IC50 with FEPD [2] is 21.5 µM; in the series on SU-DHL-8 [3], 37 µM; with H9, over 100 µM; with HH it was 17.3 µM; in the series on Farage it was 16 µM; in the series on SU-DHL-6, over 100 µM. Further, the IC50 was over 100 µM with HuT78 [5] and 9.74 µM in the series with DOHH-2.

In the case of `Nc1ncnc2c1c(-c1ccc(Cl)cc1)nn2CCc1ccccc1`, the IC50 with FEPD [2] is 31.1 µM; in the series with SU-DHL-8 [3] it was 36 µM; in the series on H9, over 100 µM; in the series with HH it was 18.2 µM; in the series on Farage it was 18.6 µM; in the series with SU-DHL-6, over 100 µM. Also, the figures for the IC50 in the series on HuT78 [5] and with DOHH-2 were over 100 µM and 11.8 µM, respectively.

Take `CCCc1ccc(-c2nn(CC(Cl)c3ccccc3)c3ncnc(N)c23)cc1` (racemic): the IC50 stood at 29.2 µM with FEPD [2]; 6.72 µM in the series with SU-DHL-8 [3]; 4.74 µM with H9; 48.5 µM in the series on HH; 29.4 µM in the series with Farage; 31.1 µM in the series with SU-DHL-6. Also, the results for the half-maximal inhibitory concentration (IC50) in the series on HuT78 [5] and with DOHH-2 were 9.9 µM and 4.38 µM, respectively.

Take `CC(Cn1nc(-c2ccc(F)cc2)c2c(N)ncnc21)c1ccccc1` (racemic): the IC50 is over 100 µM in the series on FEPD [2]; 12.1 µM in the series on SU-DHL-8 [3]; 18.8 µM in the series with H9; 11.8 µM in the series with HH; 22.8 µM in the series on Farage; 22.9 µM in the series with SU-DHL-6. In addition, the IC50 is over 100 µM in the series on HuT78 [5] and 21.3 µM in the series with DOHH-2.

With `Nc1ncnc2c1c(-c1ccc(Br)cc1)nn2CC(Cl)c1ccccc1` (racemic), the IC50 in the series on FEPD [2] amounted to 21.7 µM; in the series on SU-DHL-8 [3], 11.8 µM; in the series with H9, 21.7 µM; in the series on HH, 12.4 µM; with Farage, 13.6 µM; with SU-DHL-6, 45.6 µM. For the same compound, the IC50 in the series on HuT78 [5] was determined as 21.1 µM; with DOHH-2, 11 µM.

With `Nc1ncnc2c1c(-c1cccc(Cl)c1)nn2CC(Cl)c1ccccc1` (racemic), the IC50 with FEPD [2] was 24.9 µM; with SU-DHL-8 [3], 13.7 µM; in the series with H9 it was 22.1 µM; in the series with HH, 43.1 µM; in the series with Farage, 30.9 µM; in the series with SU-DHL-6 it was over 100 µM. Besides, the IC50 in the series on HuT78 [5] is over 100 µM; in the series with DOHH-2 it was 27.4 µM.

As for `Nc1ncnc2c1c(-c1ccc(CO)cc1)nn2CC(Cl)c1ccccc1` (racemic), the outcome in the series with FEPD [11], in the series on SU-DHL-8 [12] and with HuT78 [13] was Active. In addition, the Ki in series [1] came to 0.12 µM; in series [4], 0.19 µM. For the same compound, the IC50 with FEPD [2] is 10.8 µM; with SU-DHL-8 [3], 6.14 µM; in the series with H9, 3.42 µM; in the series with HH, 2.4 µM; in the series on Farage it was 7.02 µM; with SU-DHL-6, 9.29 µM. Moreover, the IC50 turned out to be 4.5 µM in the series with HuT78 [5] and 2.44 µM with DOHH-2. In [6], this compound came in with a solubility at 24 h of 0.09 µg/mL (≈ 0.237 µM). In series [7], the Papp at 5 h, 500 µM was 10.8 ×10⁻⁶ cm/s. Further, the R% in [8] was 15.2%. Moreover, the remaining at 1 h, 50 µM in series [9] came to 85%.

In the case of `CC(Cn1nc(-c2ccc([N+](=O)[O-])cc2)c2c(N)ncnc21)c1ccccc1` (racemic), the IC50 with FEPD [2], in the series on SU-DHL-8 [3], in the series with H9, in the series with HH, with Farage and in the series with SU-DHL-6 was over 100 µM throughout. The IC50 with HuT78 [5] and in the series with DOHH-2 was over 100 µM each time.

In the case of `CCc1ccc(-c2nn(CC(Cl)c3ccccc3)c3ncnc(N)c23)cc1` (racemic), the IC50 turned out to be 21.5 µM in the series with FEPD [2]; 17.5 µM in the series with SU-DHL-8 [3]; 24.2 µM in the series with H9; 21.1 µM in the series with HH; 22.7 µM in the series on Farage; 29.7 µM in the series with SU-DHL-6. Moreover, the IC50 is 58 µM in the series with HuT78 [5] and 21.2 µM in the series on DOHH-2.

Consider `Cc1ccc(-c2nn(CC(Cl)c3ccccc3)c3ncnc(N)c23)cc1` (stereo not drawn), for which the IC50 in the series with FEPD [2] was over 100 µM; in the series on SU-DHL-8 [3] it was 12.1 µM; with H9 it was over 100 µM; with HH it was 14.8 µM; in the series with Farage, 19.2 µM; with SU-DHL-6, 23.4 µM. In addition, the figures for the IC50 in the series on HuT78 [5] and in the series with DOHH-2 were 11.1 µM and 11.8 µM, respectively.

Values taken from ChEMBL document CHEMBL4359870, “Identification of a new family of pyrazolo[3,4-d]pyrimidine derivatives as multitarget Fyn-Blk-Lyn inhibitors active on B- and T-lymphoma cell lines” (Eur J Med Chem, 2019).
